Data set [1] deals with T1, Histone deacetylase 7 (Homo sapiens) (UniProt Q8WUI4).
T1 sequence (whole entry): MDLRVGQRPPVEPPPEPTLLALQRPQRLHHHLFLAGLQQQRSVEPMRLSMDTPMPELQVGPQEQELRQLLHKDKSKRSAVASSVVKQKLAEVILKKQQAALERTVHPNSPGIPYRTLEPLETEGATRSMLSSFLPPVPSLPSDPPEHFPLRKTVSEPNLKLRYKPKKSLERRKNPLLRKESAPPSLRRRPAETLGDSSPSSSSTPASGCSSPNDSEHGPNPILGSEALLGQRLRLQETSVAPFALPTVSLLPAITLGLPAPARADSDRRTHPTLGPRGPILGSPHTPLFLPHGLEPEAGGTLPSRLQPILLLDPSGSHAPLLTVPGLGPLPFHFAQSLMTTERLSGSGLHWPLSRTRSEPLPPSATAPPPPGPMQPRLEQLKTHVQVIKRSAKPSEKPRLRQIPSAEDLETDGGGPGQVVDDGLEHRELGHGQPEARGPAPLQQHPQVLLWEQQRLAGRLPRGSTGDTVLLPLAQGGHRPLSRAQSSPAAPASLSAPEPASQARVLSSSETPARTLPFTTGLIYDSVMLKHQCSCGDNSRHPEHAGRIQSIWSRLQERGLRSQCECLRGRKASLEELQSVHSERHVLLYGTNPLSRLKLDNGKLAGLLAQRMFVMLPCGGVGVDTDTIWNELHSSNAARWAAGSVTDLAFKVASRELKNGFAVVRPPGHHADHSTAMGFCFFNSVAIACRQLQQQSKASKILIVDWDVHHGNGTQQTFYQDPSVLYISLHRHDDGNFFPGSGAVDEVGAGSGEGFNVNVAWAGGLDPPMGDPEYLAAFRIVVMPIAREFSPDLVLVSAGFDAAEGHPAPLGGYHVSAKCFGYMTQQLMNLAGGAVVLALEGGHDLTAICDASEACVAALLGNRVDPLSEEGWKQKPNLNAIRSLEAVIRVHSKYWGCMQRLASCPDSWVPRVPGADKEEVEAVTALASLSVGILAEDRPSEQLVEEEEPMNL
Kind of data set: Inhibition of human recombinant HDAC7 using fluorogenic trifluoroacetyl lysine as substrate at 10 uM by fluorescence method. Summed up:
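Selectivity profile across HDAC isoforms 1–11 at a single concentration of 10 μM, run in duplicate.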

Data set [2] can be described thus: Neurotoxicity against rat CGN cells assessed as cell viability at 5 uM incubated for 24 hrs by MTT assay. It counts as toxicity, cell-based. To be noted: read-out: Activity. The method, boiled down: (§1)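 Primary rat cerebellar granule neuron cultures were exposed for 24 h to 5, 25 or 50 μM. Viability was measured by MTT and expressed as percentage of untreated controls, as mean ± SE of at least three experiments, each run in triplicate.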
Background: Tetrazolium dyes change colour on reduction, which living cells bring about.

Data set [3] deals with N9. Kind of data set: Immunomodulatory activity in mouse N9 cells assessed as reduction in LPS-induced MRC1 expression at 5 to 25 uM incubated for 24 hrs by Western blot analysis. Format: functional, cell-based. The method, boiled down: (§2)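 N9 mouse microglial cells stimulated with LPS (100 ng/mL) and treated at 5 and 25 μM. iNOS and MRC1 levels were read by Western blot with GAPDH as loading control. Densitometry is expressed as percentage of LPS-only cells, as mean ± SE of three independent experiments.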
(In general: In western blotting, separated proteins are transferred to a membrane and probed.)

Data set [4] is described as follows: Neurotoxicity against rat CGN cells assessed as cell viability at 50 uM incubated for 24 hrs by MTT assay. It counts as toxicity, cell-based. To be noted: read-out: Activity. Summed up: as §1
Data set [5] relates to N9. Kind of data set: Immunomodulatory activity in mouse N9 cells assessed as increase in LPS-induced MRC1 expression at 25 uM incubated for 24 hrs by Western blot analysis. Format: functional, cell-based. Summed up:
as §2

Our source for the inhibition, viability and Activity values is ChEMBL document CHEMBL4433221, “Novel Sustainable-by-Design HDAC Inhibitors for the Treatment of Alzheimer's Disease” (ACS Med Chem Lett, 2019).

Molecules are shown by their SMILES. Activity calls are given as the source filed them. No cut-off for these calls is given here.

In the case of `COc1cccc(CCCCCCCC(=O)NO)c1`, in data set [1], the inhibition result was “inactive”. In addition, the viability at 24 h, 5 µM in data set [2] was at most 50%. For the same compound, the Activity result in the data set on N9 [3] is “Dose-dependent effect”.

For `COC(=O)c1c(CCCCCCCC(=O)NO)cccc1OC`, the inhibition result in data set [1] was “inactive”. Moreover, in data set [4], the viability at 24 h, 50 µM is over 80%. For the same compound, the outcome with N9 [5] was Active.
